# Assay results collected from several papers.
# Each line is one published result; the experiments were not run side by side.
# Read-out: cell growth or viability
SMILES,cell line,method,concentration,time,notes,endpoint,result
N.N.[Cl][Pt][Cl],CCD-18Co,ATP luminescence,,,,GI50,1.1 µg/mL
COc1cc(OC)c(/C=C/S(=O)(=O)Nc2ccc(OC)c(N)c2)c(OC)c1,RF1,trypan blue,,96 h,,IC50,0.004 µM
CCOC(=O)C1=C(N)N(c2ccc(C(=O)OCC)cc2)C(O)=C(C#N)C12C(=O)Nc1ccccc12 (stereo not shown),HepG2,MTT,25 µM,24 h,,viability,26.3%
C=CC(=O)Nc1cc(Nc2nccc(-c3cn(C)c4ccccc34)n2)c(OC)cc1N(C)CCN(C)C,NCI-H292,ATP luminescence,,72 h,,GI50,3.75 µM
O=C1[O][Pt]2([NH][C@@H]3CCCC[C@H]3[NH]2)[O]C1=O,PNT2,MTT,,96 h,,IC50,1.3 µM
CC[C@@]1(OC(=O)C(C)c2ccc(CC(C)C)cc2)C(=O)OCc2c1cc1n(c2=O)Cc2cc3cc4c(cc3nc2-1)OCO4 (stereo partly shown),HepG2,MTT,,,,IC50,> 5 µM
CC1=C(O)C(=O)C=C2C1=CC=C1[C@@]2(C)CC[C@@]2(C)[C@@H]3C[C@](C)(C(=O)O)CC[C@]3(C)CC[C@]12C,HepG2,MTT,20 µM,,,inhibition,92%
CCC1(OC(=O)C(C)c2ccc3cc(OC)ccc3c2)C(=O)OCc2c1cc1n(c2=O)Cc2cc3cc4c(cc3nc2-1)OCO4 (stereo not shown),HepG2,MTT,,,,IC50,3.5 µM
[N-]=[N+]=[N-],A-431,MTT,,3 h,,IC50,> 100 µM
CC[C@@]1(OC(=O)CN)C(=O)OCc2c1cc1n(c2=O)Cc2cc3cc4c(cc3nc2-1)OCO4,HepG2,MTT,,,,IC50,0.025 µM
N.N.[Cl][Pt][Cl],Huh-7,MTT,20 µM,,,inhibition,76.4%
CC[C@@]1(O)C(=O)OCc2c1cc1n(c2=O)Cc2cc3cc4c(cc3nc2-1)OCO4,HepG2,MTT,,72 h,,IC50,0.022 µM
N.N.[Cl][Pt][Cl],A-431,MTT,,24 h,dark,IC50,40.1 µM
